Data published in ChEMBL document CHEMBL2169742, “Design, synthesis, and biological evaluation of novel transrepression-selective liver X receptor (LXR) ligands with 5,11-dihydro-5-methyl-11-methylene-6H-dibenz[b,e]azepin-6-one skeleton” (J Med Chem, 2012).
The source made the active and inactive calls. No cut-off for these calls is given here.

What was measured:
Liver X receptor = target: T1, Liver X receptor (Homo sapiens, UniProt Q13133+P55055); test: Transrepressional activity at LXR in human TPA-activated THP1 cells assessed as inhibition of LPS-induced IL6 production incubated for 6 hrs prior to LPS-challenge measured after 18 hrs by ELISA; assay type: cell-based; details: thp-1
T1 sequence (Q13133 whole entry): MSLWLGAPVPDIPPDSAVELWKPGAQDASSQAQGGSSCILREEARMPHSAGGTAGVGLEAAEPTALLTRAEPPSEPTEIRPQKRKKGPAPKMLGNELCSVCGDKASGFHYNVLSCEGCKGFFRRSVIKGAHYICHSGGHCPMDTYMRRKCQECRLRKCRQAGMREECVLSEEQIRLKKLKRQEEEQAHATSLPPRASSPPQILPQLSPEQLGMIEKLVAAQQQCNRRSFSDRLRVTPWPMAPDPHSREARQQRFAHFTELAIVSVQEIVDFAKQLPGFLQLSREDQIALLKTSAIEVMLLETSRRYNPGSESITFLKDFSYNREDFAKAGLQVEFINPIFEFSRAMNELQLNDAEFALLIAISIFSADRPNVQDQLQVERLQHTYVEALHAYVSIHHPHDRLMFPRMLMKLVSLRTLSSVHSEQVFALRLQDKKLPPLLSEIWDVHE
T1 sequence (P55055 whole entry): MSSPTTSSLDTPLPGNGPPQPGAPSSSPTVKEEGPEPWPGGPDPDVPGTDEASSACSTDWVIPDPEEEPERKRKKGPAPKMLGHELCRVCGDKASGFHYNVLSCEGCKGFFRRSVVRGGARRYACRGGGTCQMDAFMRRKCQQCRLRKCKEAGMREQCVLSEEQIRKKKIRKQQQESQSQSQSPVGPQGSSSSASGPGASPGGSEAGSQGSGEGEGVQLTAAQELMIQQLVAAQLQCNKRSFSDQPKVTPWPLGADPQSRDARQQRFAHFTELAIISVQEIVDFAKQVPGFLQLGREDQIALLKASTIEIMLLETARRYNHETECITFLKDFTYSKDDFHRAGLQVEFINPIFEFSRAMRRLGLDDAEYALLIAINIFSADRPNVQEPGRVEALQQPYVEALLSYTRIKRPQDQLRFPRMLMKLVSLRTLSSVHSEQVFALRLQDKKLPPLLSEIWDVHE

[1] = test system: Peritoneal macrophage cell; test: Inhibition of LPS-induced IL-1beta mRNA expression in LXRalpha-deficient C57BL/6J mouse peritoneal macrophages at 10 uM incubated for 6 hrs prior to LPS-challenge measured after 18 hrs by RT-PCR analysis; assay type: functional, cell-based
In short: (§1)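 Thioglycollate-elicited peritoneal macrophages (wild-type C57BL/6J or LXRα-null, 8–10 weeks) were plated at 4 × 10⁶/well and pretreated with compound 6 h before LPS 100 ng/mL. Cells were harvested after 18 h. il-6 and il-1β mRNA were measured by real-time quantitative PCR, normalized to GAPDH.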

[2] = test system: Peritoneal macrophage cell; test: Inhibition of LPS-induced IL-6 mRNA expression in LXRalpha-deficient C57BL/6J mouse peritoneal macrophages at 10 uM incubated for 6 hrs prior to LPS-challenge measured after 18 hrs by RT-PCR analysis; assay type: functional, cell-based; in short: as §1
[3] = Induction of LPS-induced IL-6 production in LXRalpha,LXRbeta-deficient C57BL/6J mouse peritoneal macrophages at 10 uM incubated for 6 hrs prior to LPS-induction measured after 18 hrs by ELISA; assay type: cell-based; details: peritoneal macrophage cell
In short: (§2)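 Thioglycollate-elicited peritoneal macrophages came from 8–10-week LXRα/β-null mice on C57BL/6J background, harvested 4 days post-injection. They were adhered, rested 24 h and plated at 2 × 10⁵/well, then pretreated with compound 6 h before LPS 10 ng/mL. Supernatant mIL-6 was measured by ELISA after 18 h; means ± SE of ≥3 independent measurements, ANOVA.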

[4] = test system: Peritoneal macrophage cell; test: Inhibition of LPS-induced IL-6 production in LXRalpha,LXRbeta-deficient C57BL/6J mouse peritoneal macrophages at 10 uM incubated for 6 hrs prior to LPS-challenge measured after 18 hrs by ELISA; assay type: functional, cell-based; in short: as §2
[5] = Transrepressional activity at LXR in C57BL/6J mouse peritoneal macrophages assessed as inhibition of LPS-induced IL-1beta mRNA expression at 10 uM incubated for 6 hr prior to LPS-challenge measured after 18 hrs by RT-PCR analysis; in short: as §1
[6] = Transrepressional activity at LXR in C57BL/6J mouse peritoneal macrophages assessed as inhibition of LPS-induced IL-6 mRNA expression at 10 uM incubated for 6 hr prior to LPS-challenge measured after 18 hrs by RT-PCR analysis; in short: as §1
[7] = target: T2, Oxysterols receptor LXR-beta (Homo sapiens, UniProt P55055); test: Transactivational agonist activity at human LXRbeta transfected in HEK293 cells expressing CMX-Gal4N assessed as luciferase activity after 16 hrs by reporter gene assay relative to N-(4-(1,1,1,3,3,3-hexafluoro-2-hydroxypropan-2-yl)phenyl)-N-methylbenzamide; assay type: cell-based; details: read-out: Efficacy
T2 sequence (P55055 whole entry): T1 sequence (P55055 whole entry)

[8] = target: T2, Oxysterols receptor LXR-beta; test: Transactivational agonist activity at human LXRbeta transfected in HEK293 cells expressing CMX-Gal4N assessed as luciferase activity after 16 hrs by reporter gene assay; assay type: cell-based
In short: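 Gal4-hLXRα or Gal4-hLXRβ chimera (15 ng) cotransfected with tk-MH100×4-luc reporter (50 ng) and CMX-β-gal (10 ng) into HEK293 cells by calcium phosphate. Luciferase was normalized to β-gal, in triplicate.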

[9] = target: T3, Oxysterols receptor LXR-alpha (Homo sapiens, UniProt Q13133); test: Transactivational agonist activity at human LXRalpha transfected in HEK293 cells expressing CMX-Gal4N assessed as luciferase activity after 16 hrs by reporter gene assay relative to N-(4-(1,1,1,3,3,3-hexafluoro-2-hydroxypropan-2-yl)phenyl)-N-methylbenzamide; assay type: cell-based; details: read-out: Efficacy
T3 sequence (Q13133 whole entry): T1 sequence (Q13133 whole entry)

[10] = target: T3, Oxysterols receptor LXR-alpha; test: Transactivational agonist activity at human LXRalpha transfected in HEK293 cells expressing CMX-Gal4N assessed as luciferase activity after 16 hrs by reporter gene assay; assay type: cell-based
[11] = Induction of LPS-induced IL-6 production in LXRalpha,LXRbeta-deficient C57BL/6J mouse peritoneal macrophages at 3 uM incubated for 6 hrs prior to LPS-induction measured after 18 hrs by ELISA; assay type: cell-based; details: peritoneal macrophage cell; in short: as §2

| IC50 (Liver X receptor) [µM] | inhibition [5] | inhibition [6] | EC50 [8] [µM] | EC50 [10] [µM] | SMILES | inhibition [1] | inhibition [2] | Activity [3] | inhibition [4] | Emax [7] [%] | Emax [9] [%] | Activity [11] |
| --- | --- | --- | --- | --- | --- | --- | --- | --- | --- | --- | --- | --- |
| 5.8 | Active | Active | 0.77 | 1.7 | C=C1c2ccccc2C(=O)N(C)c2ccc(C(O)(C(F)(F)F)C(F)(F)F)cc21 | inactive | inactive | Toxic | inactive | 73 | 45 |  |
|  |  |  |  |  | O=S(=O)(c1ccccc1)N(CC(F)(F)F)c1ccc(C(O)(C(F)(F)F)C(F)(F)F)cc1 [T091317] |  |  |  |  | 118 | 124 | Toxic |
